Active and inactive are the calls of the source. The calls are words filed in the database; no cut-off is given here.
Legend:
[1] = target: T1, Acetylcholinesterase (Homo sapiens, UniProt P22303); experiment: Inhibition of human recombinant AChE by modified Ellman's spectrophotometric method
[2] = target: T2, Cholinesterase (Homo sapiens, UniProt P06276); experiment: Inhibition of human plasma BuChE by modified Ellman's spectrophotometric method; assay type: cell-free
Outline: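 Purified human plasma BuChE (~0.05 units in 0.1% gelatin) in DTNB buffer at pH 8.0, 23 °C, read at 412 nm. Inhibitors first screened in 1:10 serial dilutions in 50% acetonitrile. Lineweaver–Burk plots used butyrylthiocholine 3 × 10^-5–1.6 × 10^-4 M without inhibitor and at two inhibitor concentrations. Ki taken as the x-intercept of the slope replot. Runs generally at least in triplicate and averaged.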

[3] = target: T2, Cholinesterase; details: 50 nM
[4] = target: T1, Acetylcholinesterase; experiment: Inhibition of human AChE at 1.8 uM by Michaelis-Menten analysis in presence of 20 mM acetylthiocholine as substrate
Outline: (§1)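 Purified recombinant human AChE (~0.03 units in 0.1% aqueous gelatin) in buffered DTNB (usually pH 8.0) at 23 °C. Fixed enzyme and inhibitor concentrations across acetylthiocholine 0.039–40 mM. Inhibitor added in 50% aqueous acetonitrile (final 1.67% v/v). Hydrolysis rate (ΔA/min) read at 412 nm every 5 s for 1 min. Michaelis–Menten plots of rate versus substrate concentration.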

[5] = target: T1, Acetylcholinesterase; experiment: Inhibition of human AChE at 1.8 uM by Michaelis-Menten analysis in presence of 10 mM acetylthiocholine as substrate; outline: as §1
[6] = target: T2, Cholinesterase; details: 1.8 uM
[7] = organism: Homo sapiens; experiment: Inhibition of human BuChE Y332A mutant assessed as residual activity at 500 nM by modified Ellman's spectrophotometric method relative to control
Outline: (§2)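 Recombinant human BuChE mutants (D70G, F329A, Y332A), with wild-type BuChE for comparison, tested by modified Ellman assay. Buffered DTNB (usually pH 8.0), 23 °C, single butyrylthiocholine concentration of 1.6 × 10^-4 M final. Inhibitor added in 50% aqueous acetonitrile (final 1.67% v/v). Rate read at 412 nm every 5 s for 1 min.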

[8] = organism: Homo sapiens; experiment: Inhibition of human BuChE F329A mutant at 500 nM by modified Ellman's spectrophotometric method; outline: as §2
[9] = target: T2, Cholinesterase; details: 1.8 uM; remark: listed apart in the source
[10] = target: T2, Cholinesterase; details: 500 nM
[11] = organism: Homo sapiens; experiment: Inhibition of human BuChE D70G mutant at 50 nM by modified Ellman's spectrophotometric method; outline: as §2

T2 sequence (P06276 whole entry): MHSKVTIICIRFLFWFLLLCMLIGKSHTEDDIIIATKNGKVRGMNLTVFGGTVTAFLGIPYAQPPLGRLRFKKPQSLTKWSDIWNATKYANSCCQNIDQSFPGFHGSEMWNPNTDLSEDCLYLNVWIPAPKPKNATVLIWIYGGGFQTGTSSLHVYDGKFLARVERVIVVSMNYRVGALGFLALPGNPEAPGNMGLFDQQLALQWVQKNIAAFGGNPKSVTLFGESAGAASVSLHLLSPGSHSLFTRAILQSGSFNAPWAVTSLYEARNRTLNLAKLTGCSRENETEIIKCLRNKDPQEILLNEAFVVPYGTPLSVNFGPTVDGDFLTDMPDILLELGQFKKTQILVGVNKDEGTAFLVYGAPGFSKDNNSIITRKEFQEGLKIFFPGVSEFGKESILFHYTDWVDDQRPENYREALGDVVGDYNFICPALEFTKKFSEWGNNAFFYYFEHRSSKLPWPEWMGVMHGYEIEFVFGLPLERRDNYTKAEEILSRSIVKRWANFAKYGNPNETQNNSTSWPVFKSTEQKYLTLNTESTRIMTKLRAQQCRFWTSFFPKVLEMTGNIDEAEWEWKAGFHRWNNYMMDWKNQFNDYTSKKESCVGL
T1 sequence (P22303 whole entry): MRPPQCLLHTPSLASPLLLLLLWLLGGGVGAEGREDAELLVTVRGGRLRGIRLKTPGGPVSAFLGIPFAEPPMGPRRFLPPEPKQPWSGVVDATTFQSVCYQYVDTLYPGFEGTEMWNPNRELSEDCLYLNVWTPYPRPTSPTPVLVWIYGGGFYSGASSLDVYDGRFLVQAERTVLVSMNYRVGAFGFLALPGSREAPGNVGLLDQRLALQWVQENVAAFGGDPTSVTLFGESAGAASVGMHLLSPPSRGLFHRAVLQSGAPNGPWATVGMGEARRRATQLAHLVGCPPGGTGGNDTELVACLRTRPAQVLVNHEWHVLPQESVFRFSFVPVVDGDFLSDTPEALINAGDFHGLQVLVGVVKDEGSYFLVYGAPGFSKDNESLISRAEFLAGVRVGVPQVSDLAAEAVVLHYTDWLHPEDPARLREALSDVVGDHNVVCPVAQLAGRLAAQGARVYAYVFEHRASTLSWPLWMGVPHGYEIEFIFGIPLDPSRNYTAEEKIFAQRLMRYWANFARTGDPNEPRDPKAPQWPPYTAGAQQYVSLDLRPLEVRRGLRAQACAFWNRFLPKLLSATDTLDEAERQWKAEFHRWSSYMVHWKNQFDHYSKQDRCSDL

| Compound | Ki [1] | Ki [2] | further results |
| --- | --- | --- | --- |
| O=C(NCc1cccc2ccccc12)N1c2ccccc2Sc2ccccc21 | Not Active | 0.15 µM | – |
| CCCN(CCC)C(=O)N1c2ccccc2Sc2ccccc21 | Not Active | 0.43 µM | – |
| CC(C)N(C(=O)N1c2ccccc2Sc2ccccc21)C(C)C | Not Active | 0.18 µM | – |
| CCN(CC)CCNC(=O)N1c2ccccc2Sc2ccccc21 | – | 0.51 µM | Ki ([1]; read-out: Ki): 16.3 µM |
| O=C(N1CCCC1)N1c2ccccc2Sc2ccccc21 | Not Active | 0.56 µM | – |
| O=C(NC12CC3CC(CC(C3)C1)C2)N1c2ccccc2Sc2ccccc21 | Not Active | 0.35 µM | – |
| O=C(NC1CCCCC1)N1c2ccccc2Sc2ccccc21 | Not Active | 2.81 µM | – |
| O=C(NCCc1ccccc1)N1c2ccccc2Sc2ccccc21 | Not Active | 0.19 µM | – |
| CCNC(=O)N1c2ccccc2Sc2ccccc21 | – | 35 µM | Ki ([1]; read-out: Ki): 1450 µM |
| Cc1ccccc1NC(=O)N1c2ccccc2Sc2ccccc21 | Not Active | 0.71 µM | – |
| O=C(Nc1ccc(Cl)cc1)N1c2ccccc2Sc2ccccc21 | Not Active | 4.69 µM | – |
| COc1ccc(NC(=O)N2c3ccccc3Sc3ccccc32)cc1 | Not Active | 9.63 µM | – |
| O=C(NCCN1CCOCC1)N1c2ccccc2Sc2ccccc21 | Not Active | 6.91 µM | – |
| CCCNC(=O)N1c2ccccc2Sc2ccccc21 | Not Active | 20.5 µM | – |
| O=C(NCCN1CCCC1)N1c2ccccc2Sc2ccccc21 | – | 0.21 µM | Ki ([1]; read-out: Ki): 29.4 µM |
| CCN(CC)C(=O)N1c2ccccc2Sc2ccccc21 | Not Active | 1.05 µM | – |
| O=C(NC1CC1)N1c2ccccc2Sc2ccccc21 | Not Active | 42.5 µM | – |
| CN1CCN(C(=O)N2c3ccccc3Sc3ccccc32)CC1 | Not Active | 17.1 µM | – |
| CC(C)(C)NC(=O)N1c2ccccc2Sc2ccccc21 | Not Active | 10.6 µM | – |

| Compound | Ki [1] | Ki [2] | further results |
| --- | --- | --- | --- |
| O=C(N1CCCCC1)N1c2ccccc2Sc2ccccc21 | Not Active | 1.56 µM | – |
| NC(=O)N1c2ccccc2Sc2ccccc21 | – | 90.8 µM | Ki ([1]; read-out: Ki): 89.3 µM |
| O=C(NC1CCC1)N1c2ccccc2Sc2ccccc21 | Not Active | 10 µM | – |
| O=C(NCCCN1CCOCC1)N1c2ccccc2Sc2ccccc21 | Not Active | 7.86 µM | – |
| CC(C)(C)CNC(=O)N1c2ccccc2Sc2ccccc21 | Not Active | 2.66 µM | – |
| CCCCNC(=O)N1c2ccccc2Sc2ccccc21 | Not Active | 24.7 µM | – |
| CC(C)N(CCNC(=O)N1c2ccccc2Sc2ccccc21)C(C)C | – | 0.009 µM | inhibition [3]: 50%; inhibition [4]: inactive; inhibition [5]: Active; inhibition [6]: Active; Activity [7]: 50%; inhibition [8]: Active; inhibition [9]: inactive; inhibition [10]: Active; Ki ([1]; read-out: Ki): 0.81 µM; inhibition [11]: inactive |
| O=C(Nc1ccccc1)N1c2ccccc2Sc2ccccc21 | Not Active | 0.31 µM | – |
| CN(C)C(=O)N1c2ccccc2Sc2ccccc21 | – | 9.2 µM | Ki ([1]; read-out: Ki): 400 µM |
| COCCNC(=O)N1c2ccccc2Sc2ccccc21 | Not Active | 29.1 µM | – |
| O=C(NC1CCCC1)N1c2ccccc2Sc2ccccc21 | Not Active | 2.99 µM | – |
| CN(CCCNC(=O)N1c2ccccc2Sc2ccccc21)c1ccccc1 | Not Active | 0.25 µM | – |
| CC(C)NC(=O)N1c2ccccc2Sc2ccccc21 | – | 3.41 µM | Ki ([1]; read-out: Ki): 691 µM |
| O=C(NCc1ccccc1)N1c2ccccc2Sc2ccccc21 | Not Active | 4.45 µM | – |
| CNC(=O)N1c2ccccc2Sc2ccccc21 | – | 18.3 µM | Ki ([1]; read-out: Ki): 9.36 µM |
| O=C(NCCN1CCCCC1)N1c2ccccc2Sc2ccccc21 | – | 0.02 µM | Ki ([1]; read-out: Ki): 0.62 µM |
| O=C(N1CCOCC1)N1c2ccccc2Sc2ccccc21 | Not Active | 7.1 µM | – |
| Cc1ccc(NC(=O)N2c3ccccc3Sc3ccccc32)cc1 | Not Active | 12.1 µM | – |

— ChEMBL document CHEMBL1157634, “Differential binding of phenothiazine urea derivatives to wild-type human cholinesterases and butyrylcholinesterase mutants” (Bioorg Med Chem, 2010)
